Experimental data published in ChEMBL document CHEMBL5055628, “Anticancer properties of indole derivatives as IsoCombretastatin A-4 analogues” (Eur J Med Chem, 2021).

Tested on: HCT-116
Assay: Cytotoxicity against human HCT-116 cells assessed as inhibition of cell growth measured after 72 hrs by CellTiter-Glo reagent based luminescence assay
Assay type: functional
Conditions: HCT-116, 72 h
Summary of the method: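 Cells (HCT-116 in McCoy's 5A; U87-MG in DMEM 4.5 g/L glucose; all with 10% serum, 1% glutamine, 37 °C, 5% CO2) seeded at 3 × 10³/well, treated after 24 h with 10 final concentrations by serial dilution; vehicle controls. After 72 h, CellTiter-Glo luminescence; IC50 from four- or five-parameter logistic fit, triplicate, mean of three experiments.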

Cc1nc(N(C)c2ccc3c(c2)cc2ccccn23)c2ccccc2n1
IC50: 6.87 nM

CCn1c(CO)cc2cc(N(C)c3cc(OC)c(OC)c(OC)c3)ccc21
IC50: 987 nM

C=C(c1ccc2c(c1)cc1n2CCOC1)c1cc(C)nc2ccccc12
IC50: 109 nM

C=C(c1ccc2c(c1)cc(CO)n2CC)c1cc(C)nc2ccccc12
IC50: 1.47 nM

C=C(c1cc(OC)c(OC)c(OC)c1)c1ccc2c(c1)cc(CO)n2C
IC50: 2.12 nM

Cc1cc(N(C)c2ccc3c(c2)cc2n3CCOC2)c2ccccc2n1
IC50: 3.22 nM

COc1cc2nc(Cl)nc(N(C)c3ccc4c(c3)cc3n4CCOC3)c2cc1OC
IC50: 361 nM

Cc1nc(N(C)c2ccc3c(c2)cc2n3CCOC2)c2ccccc2n1
IC50: 10.4 nM

Cc1cc(N(C)c2ccc3c(c2)cc(CO)n3C)c2ccccc2n1
IC50: 16.4 nM

Cc1cc(N(C)c2ccc3c(c2)cc2ccccn23)c2ccccc2n1
IC50: 78.4 nM

COCc1cc2cc(N(C)c3cc(OC)c(OC)c(OC)c3)ccc2n1C
IC50: 47.5 nM

C=C(c1cc(OC)c(OC)c(OC)c1)c1ccc2c(c1)cc1ccccn12
IC50: 213 nM

CN(c1ccc2c(c1)cc1n2CCOC1)c1cc(C#N)nc2ccccc12
IC50: 2.8 nM

COc1cc(N(C)c2ccc3c(c2)cc2n3CC=CC2)cc(OC)c1OC
IC50: 959 nM
